Experimental data: publication PMC3925341 (Journal of medicinal chemistry, 2013)
Entries after “also recorded” stand apart in the source; their conditions may differ. Blank lines part the entries; values can stand above or below the compound they belong to.

Assays:
CUG repeat = conditions: cited from earlier work
[1] = system: DM1 cell model (HeLa cells); conditions: cited from earlier work
[2] = system: CUG^exp foci in DM1 cell model (HeLa cells transfected with DMPK-CTG960); test: FISH study of; assay type: cell-based; conditions: 36 h
HeLa cells = test: Sulforhodamine B cytotoxicity assay; assay type: cell-based; conditions: concentrations up to 75 μM, 24 h
[3] = system: DM1 cell model (HeLa cells); test: Cellular and nuclear penetration by acridine fluorescence; assay type: cell-based; conditions: monitored by inherent acridine fluorescence
Procedure, shortened: (§1)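 Live-cell time-lapse confocal imaging of HeLa cells co-transfected with a DMPK-CTG960 minigene plasmid and a GFP-MBNL1 plasmid. Test compound at 50 μM final. Images were taken just before addition and at 3, 6 and 10 h. Cells were relocated on a gridded dish by DIC. Compound uptake was followed by its acridine fluorescence, and foci by GFP-MBNL1. Untreated cells served as control. Z-stacks of 1 μm slices were taken at 10 h.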

[4] = Solubility in buffer / water
(CUG)12·MBNL1 = test: SPR-based inhibition of the MBNL1·; assay type: biochemical; conditions: relative to monomeric ligand 2
Procedure, shortened: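 Biotinylated (CUG)12 was immobilized on a streptavidin SPR chip, with Tween-20 and excess competitor tRNA, in 1X PBS. The chip was preincubated with test compound to steady-state RU over 150 s. MBNL1 (0.65 μM) was then injected with compound held at the same concentration. Maximum RU at 150 s was converted to % (CUG)12 bound, normalized to no compound, and fitted dose-response for apparent IC50. Normalized IC50 = IC50 divided by the number of binding modules. Bivalent effect = normalized IC50 of monomer reference divided by that of dimer. Three experiments.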

TAMRA-(CUG)6 = test: Steady state fluorescence titration of 5'-TAMRA-; assay type: binding; conditions: for KD: TAMRA-(CUG)6, 1X PBS; for fold decrease in KD compared to 2 (fold greater affinity to (CUG)6): relative to monomeric ligand 2
Procedure, shortened: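 TAMRA-(CUG)6 was titrated with increasing test compound in 1X PBS, with excitation at 560 nm and emission at 590 nm. Normalized fluorescence intensities were fitted to a binding equation with Fmax and F0 to give KD. Mean ± s.d. of three independent experiments.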

[5] = system: MBNL1 foci in live DM1 cell model (HeLa cells, DMPK-CTG960 and GFP-MBNL1); test: Time-lapse confocal microscopy of MBNL1 foci in live DM1 model cells; assay type: cell-based; conditions: 50 μM, over 10 h
Procedure, shortened: as §1

(CUG)12 = test: Optical melting; assay type: binding; conditions: 11 versus 7, same number of linker atoms
[6] = 20, 35 and 50 μM (any concentration)

SMILES: COc1ccc2nc3cc(Cl)ccc3c(NCCCCNc3nc(N)nc(N)n3)c2c1 [Ligand 1]
selectivity for CUG repeat relative to a random duplex (CUG repeat): over 50 fold
cell permeability [1]: poor cell permeability

SMILES: CNC(=O)c1ccc2nc3ccccc3c(NCCCCNc3nc(N)nc(N)n3)c2c1 [Ligand 2]
(CUG)960 foci dispersion [2, 6]: no significant foci dispersion
cytotoxicity (HeLa cells): less than 20%

SMILES: Nc1nc(N)nc(NCCCCNc2c3ccccc3nc3ccc(C(=O)NCCOCCOCCNC(=O)c4ccc5nc6ccccc6c(NCCCCNc6nc(N)nc(N)n6)c5c4)cc23)n1 [Ligand 7]
bivalent effect (ratio of normalized IC50 of 2 to that of the dimeric ligand) ((CUG)12·MBNL1): 8
KD (TAMRA-(CUG)6): close to the monomeric ligand 2

SMILES: Nc1nc(N)nc(NCCCCNc2c3ccccc3nc3c(C(=O)NCCOCCOCCOCCOCCOCCNC(=O)c4cccc5c(NCCCCNc6nc(N)nc(N)n6)c6ccccc6nc45)cccc23)n1 [Ligand 8]
bivalent effect (ratio of normalized IC50 of 2 to that of the dimeric ligand) ((CUG)12·MBNL1): 4

SMILES: Nc1nc(N)nc(NCCCCNc2c3ccccc3nc3c(C(=O)NCCNCCNCCNC(=O)c4cccc5c(NCCCCNc6nc(N)nc(N)n6)c6ccccc6nc45)cccc23)n1 [Ligand 11]
fold higher ΔTm value than 7 ((CUG)12): > 3 fold
(CUG)960 foci dispersion [2, 6]: no significant foci dispersion
bivalent effect (ratio of normalized IC50 of 2 to that of the dimeric ligand) ((CUG)12·MBNL1): 29
fold decrease in KD compared to 2 (fold greater affinity to (CUG)6) (TAMRA-(CUG)6): 14 fold

SMILES: Nc1nc(N)nc(NCCCCNc2c3ccccc3nc3ccc(C(=O)NCCOCCOCCOCCOCCOCCNC(=O)c4ccc5nc6ccccc6c(NCCCCNc6nc(N)nc(N)n6)c5c4)cc23)n1 [Ligand 13]
bivalent effect (ratio of normalized IC50 of 2 to that of the dimeric ligand) ((CUG)12·MBNL1): 3

SMILES: NCCCNCCCCNCCCN [spermine, Spermine, reference compound]
(CUG)960 foci dispersion [2, 6]: no significant foci dispersion

Continued, in another order:

cellular and nuclear penetration [3]: cell-permeable and nucleus-permeable
Solubility in the buffer used for optical melting (Solution) ([4]; N.S. = not sufficiently soluble): not fully soluble
SMILES: Nc1nc(N)nc(NCCCCNc2c3ccccc3nc3ccc(C(=O)NCCCNCCCCCCCCNCCCNC(=O)c4ccc5nc6ccccc6c(NCCCCNc6nc(N)nc(N)n6)c5c4)cc23)n1 [Ligand 5]
(CUG)960 foci dispersion [2, 6]: no significant foci dispersion

Aqueous solubility [4]: aqueous-soluble
fold decrease in KD compared to 2 (fold greater affinity to (CUG)6) (TAMRA-(CUG)6): 206 fold
SMILES: Nc1nc(N)nc(NCCCCNc2c3ccccc3nc3c(C(=O)NCCCNCCCNCCCNC(=O)c4cccc5c(NCCCCNc6nc(N)nc(N)n6)c6ccccc6nc45)cccc23)n1 [Ligand 9]
cellular and nuclear penetration [3]: both cell- and nucleus-permeable; also recorded: penetrate the cellular and nuclear membrane
(CUG)960 foci dispersion ([2]; 20 μM, p-value < 0.009): partial foci dispersion
(CUG)960 foci dispersion ([2]; 35 μM, p-value < 0.009): partial foci dispersion
(CUG)960 foci dispersion ([2]; 50 μM): full foci dispersion
cytotoxicity (HeLa cells): less than 20%
MBNL1 foci dispersion in live cells [5]: almost complete dispersion; also recorded: gradually dispersing over time; also recorded: almost all the foci are dispersed; also recorded: gradual MBNL1 foci dispersion
bivalent effect (ratio of normalized IC50 of 2 to that of the dimeric ligand) ((CUG)12·MBNL1): 133
fold greater inhibition potency than 2 in inhibiting formation of the (CUG)12·MBNL1 complex ((CUG)12·MBNL1): 266 fold
fold tighter binder than 10 (TAMRA-(CUG)6; 9 versus 10): 10 fold

fold decrease in KD compared to 2 (fold greater affinity to (CUG)6) (TAMRA-(CUG)6): 17 fold
SMILES: Nc1nc(N)nc(NCCCCNc2c3ccccc3nc3c(C(=O)NCCNCCNCCNCCNC(=O)c4cccc5c(NCCCCNc6nc(N)nc(N)n6)c6ccccc6nc45)cccc23)n1 [Ligand 10]
bivalent effect (ratio of normalized IC50 of 2 to that of the dimeric ligand) ((CUG)12·MBNL1): 24

KD (TAMRA-(CUG)6): close to the monomeric ligand 2
SMILES: Nc1nc(N)nc(NCCCCNc2c3ccccc3nc3ccc(C(=O)NCCCOCCOCCOCCCNC(=O)c4ccc5nc6ccccc6c(NCCCCNc6nc(N)nc(N)n6)c5c4)cc23)n1 [Ligand 12]
bivalent effect (ratio of normalized IC50 of 2 to that of the dimeric ligand) ((CUG)12·MBNL1): 5
